ChEMBL document CHEMBL1139436, “Quantitative structure-activity relationship of sesquiterpene lactones as inhibitors of the transcription factor NF-kappaB” (J Med Chem, 2004)

Columns and labels:
[1] = molecular target: T1, Nuclear factor NF-kappa-B complex (Homo sapiens) (UniProt Q00653+P19838+Q04206); assay: (§1) Concentration required for complete inhibition of Nuclear factor kappa B DNA binding; format: protein-complex assay; design: unit not given here
Procedure, shortened: (§2)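 Jurkat T cells (RPMI 1640, 10% FCS, penicillin/streptomycin) pretreated 1 h with sesquiterpene lactone, first at 10, 20, 50, 100 μM, then 1–5 μM or 200–300 μM as needed. Stimulated 1 h with 200 U/mL TNF-α. Total extracts (Totex high-salt buffer) analysed by EMSA with ³²P-labeled NF-κB oligonucleotide, 25 min at room temperature. IC100 is the lowest tested level fully blocking binding; intermediate values assigned the higher level. Each experiment reproduced at least once.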

[2] = molecular target: T1, Nuclear factor NF-kappa-B complex (Homo sapiens); assay: as §1; format: protein-complex assay; procedure, shortened: as §2

T1 sequence (P19838 whole entry, looked up): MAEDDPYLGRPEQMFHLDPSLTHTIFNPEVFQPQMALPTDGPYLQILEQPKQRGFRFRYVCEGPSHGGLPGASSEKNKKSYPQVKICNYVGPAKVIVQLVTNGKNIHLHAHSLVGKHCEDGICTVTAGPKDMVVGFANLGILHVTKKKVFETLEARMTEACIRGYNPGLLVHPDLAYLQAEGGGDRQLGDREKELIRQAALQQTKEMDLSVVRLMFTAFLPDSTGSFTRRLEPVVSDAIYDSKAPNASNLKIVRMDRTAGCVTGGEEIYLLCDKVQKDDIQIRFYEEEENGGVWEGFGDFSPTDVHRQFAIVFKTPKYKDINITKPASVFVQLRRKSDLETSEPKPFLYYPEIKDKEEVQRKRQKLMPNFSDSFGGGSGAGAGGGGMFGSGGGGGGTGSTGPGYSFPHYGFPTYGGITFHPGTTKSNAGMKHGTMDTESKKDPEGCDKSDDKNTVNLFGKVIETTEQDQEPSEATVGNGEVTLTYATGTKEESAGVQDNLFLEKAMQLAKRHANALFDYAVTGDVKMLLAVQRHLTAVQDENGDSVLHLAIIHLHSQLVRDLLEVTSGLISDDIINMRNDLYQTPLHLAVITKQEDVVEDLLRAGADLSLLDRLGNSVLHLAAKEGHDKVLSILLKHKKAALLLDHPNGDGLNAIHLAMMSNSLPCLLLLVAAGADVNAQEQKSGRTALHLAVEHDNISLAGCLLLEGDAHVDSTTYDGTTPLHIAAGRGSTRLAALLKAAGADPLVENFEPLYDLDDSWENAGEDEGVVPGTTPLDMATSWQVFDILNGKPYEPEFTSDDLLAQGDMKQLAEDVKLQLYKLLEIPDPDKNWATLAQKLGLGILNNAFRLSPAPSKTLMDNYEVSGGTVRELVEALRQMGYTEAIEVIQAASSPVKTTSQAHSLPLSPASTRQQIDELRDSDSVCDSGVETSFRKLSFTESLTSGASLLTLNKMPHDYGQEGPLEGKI
T1 sequence (Q00653 whole entry, looked up): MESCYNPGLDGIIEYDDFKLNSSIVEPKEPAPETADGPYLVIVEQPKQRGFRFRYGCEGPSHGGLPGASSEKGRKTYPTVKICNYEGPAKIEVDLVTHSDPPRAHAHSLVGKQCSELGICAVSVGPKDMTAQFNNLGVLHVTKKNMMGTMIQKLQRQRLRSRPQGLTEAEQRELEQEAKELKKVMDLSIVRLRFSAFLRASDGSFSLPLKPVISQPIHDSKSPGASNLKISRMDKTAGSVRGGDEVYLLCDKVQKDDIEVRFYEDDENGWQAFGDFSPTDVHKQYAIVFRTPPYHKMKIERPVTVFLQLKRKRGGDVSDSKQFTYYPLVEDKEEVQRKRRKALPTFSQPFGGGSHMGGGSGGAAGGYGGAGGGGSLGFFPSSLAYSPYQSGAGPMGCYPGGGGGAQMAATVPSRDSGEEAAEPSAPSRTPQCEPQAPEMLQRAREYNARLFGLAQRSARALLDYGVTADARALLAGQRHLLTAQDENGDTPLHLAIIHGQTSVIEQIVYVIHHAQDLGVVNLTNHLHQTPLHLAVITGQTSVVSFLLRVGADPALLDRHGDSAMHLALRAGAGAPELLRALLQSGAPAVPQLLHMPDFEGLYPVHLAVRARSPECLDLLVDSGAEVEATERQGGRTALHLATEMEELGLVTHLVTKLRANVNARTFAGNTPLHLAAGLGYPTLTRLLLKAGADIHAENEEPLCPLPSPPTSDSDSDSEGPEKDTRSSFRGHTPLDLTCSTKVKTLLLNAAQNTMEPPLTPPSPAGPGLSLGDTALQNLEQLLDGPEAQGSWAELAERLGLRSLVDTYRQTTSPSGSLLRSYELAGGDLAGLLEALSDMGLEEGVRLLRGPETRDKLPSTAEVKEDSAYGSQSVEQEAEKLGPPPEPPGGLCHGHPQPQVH
T1 sequence (Q04206 whole entry, looked up): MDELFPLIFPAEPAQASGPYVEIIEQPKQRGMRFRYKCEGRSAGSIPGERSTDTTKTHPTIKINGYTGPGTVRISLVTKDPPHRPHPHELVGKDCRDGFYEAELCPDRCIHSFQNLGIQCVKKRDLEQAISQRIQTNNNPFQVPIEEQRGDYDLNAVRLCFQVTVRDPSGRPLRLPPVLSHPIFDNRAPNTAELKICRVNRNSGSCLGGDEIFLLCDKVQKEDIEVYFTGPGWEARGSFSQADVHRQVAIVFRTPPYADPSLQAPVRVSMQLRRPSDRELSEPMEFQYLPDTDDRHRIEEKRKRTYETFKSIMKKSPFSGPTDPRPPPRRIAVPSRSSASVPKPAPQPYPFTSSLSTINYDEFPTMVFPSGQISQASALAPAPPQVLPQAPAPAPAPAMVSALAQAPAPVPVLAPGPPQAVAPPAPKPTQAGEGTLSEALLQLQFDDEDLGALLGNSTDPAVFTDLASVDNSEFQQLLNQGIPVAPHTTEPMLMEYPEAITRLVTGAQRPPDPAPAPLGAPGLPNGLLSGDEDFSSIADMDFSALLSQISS

SMILES | pIC100 [1] | IC100 [2] [µM]
C=C1C(=O)O[C@H]2C/C(CO)=C\CC/C(COC(=O)C(C)C(C)O)=C\C[C@H]12 (some centres not stated) | -1.69 | 50
C=C(C)C(=O)O[C@H]1/C(C=O)=C\CC/C(C)=C\[C@H]2OC(=O)C(=C)[C@@H]2[C@@H]1O | -0.69 | 5
C[C@@H]1C[C@H]2OC(=O)[C@@H](C)[C@H]2[C@H](O)[C@]2(C)C(=O)C=C[C@@H]12 |  | 200
C=C1C(=O)O[C@H]2C/C(CO)=C\CC/C(COC(=O)C(C)C)=C\C[C@H]12 | -1.69 | 50
C=C(C)C(=O)O[C@@H]1C=C(C=O)CCCC(=C)[C@H](O)[C@H]2OC(=O)C(=C)[C@@H]21 | -1 | 10
C=C1C(=O)O[C@@H]2[C@H]3C(CO)=CC(=O)C3=C(C)CC[C@@H]12 | -1.69 | 50
C=C1C(=O)O[C@@H]2/C=C(/C)C3=CC(=O)[C@@](C)(C[C@@H](OC(=O)/C(C)=C\C)[C@@H]12)O3 | -0.39 | 5
C=C1C(=O)O[C@H]2C[C@H](C)C3=C(C[C@H]12)[C@@H](C)CC3=O | -1.3 | 20
C=C1C(=O)O[C@H]2[C@H]1[C@@H](OC(=O)/C(C)=C/C)C/C(C)=C/C(=O)/C=C(/C)[C@@H]2O | -1 | 10
C=C1[C@@H]2[C@H]3OC(=O)C(=C)[C@@H]3CCC(=C)[C@@H]2C[C@@H]1OC(=O)C=C(C)C | -2.3 | 200
C=C(C)C(=O)O[C@H]1[C@@H]2[C@H](C)C(=O)O[C@@H]2C[C@@H](C)[C@@H]2C=CC(=O)[C@]21C |  | 100
C=C1C(=O)O[C@H]2C3=C(C(=O)C[C@@H]3C)[C@@H](C)CC[C@@H]12 | -1.3 | 20
C=C1C(=O)O[C@@H]2C[C@@H](C)[C@@H]3C=CC(=O)[C@@]3(C)[C@@H](OC(=O)C(C)C)[C@H]12 |  | 20
CC[C@@H](C)[C@@]1(O)O[C@H]2C[C@@]3(C)OC(=CC3=O)/C(COC(C)=O)=C\[C@H]3OC(=O)[C@@]1(C)C23 (some centres not stated) | -0.69 | 5
C=C1C(=O)O[C@]23C[C@H]1CCC(CO)=C2C(=O)C=C3C |  | 50
C=C1[C@@H]2[C@H]3OC(=O)C(=C)[C@@H]3CC[C@](C)(O)[C@@H]2C[C@@H]1O | -2.3 | 200
C=C1C(=O)O[C@H]2/C=C(\C)[C@@H](O)CC/C(C)=C/C[C@H]12 | -2 | 200
C=C1C(=O)C=C2[C@H]1C[C@@H]1C(=C)C(=O)O[C@H]1C[C@@H]2C | -0.69 | 5
C=C1C(=O)O[C@@H]2C3=C(C(=O)C[C@@H]3C)[C@@H](C)CC[C@@H]12 | -1.3 | 20
C=C1C(=O)O[C@@H]2/C=C(/C)[C@H](OC(C)=O)C/C=C(/C)CC[C@@H]12 | -1.69 | 50
C=C1[C@H](O)C[C@H](O)[C@]2(C)CC[C@H]3C(=C)C(=O)O[C@@H]3[C@@H]12 |  | 100
C=C1C(=O)O[C@@H]2/C=C(/C)C3=CC(=O)[C@@](C)(C[C@@H](OC(=O)/C(C)=C/C)[C@@H]12)O3 | -0.69 | 5
C/C=C(\C)C(=O)O[C@H]1[C@@H]2[C@H](C)C(=O)O[C@@H]2C[C@@H](C)[C@@H]2C=CC(=O)[C@]21C |  | 100
C=C(C)C(=O)O[C@H]1[C@H]2C(=C)C(=O)O[C@@H]2[C@@H](O)C(=C)CC/C=C(/C=O)[C@@H]1OC(C)=O | -1 | 10

SMILES | pIC100 [1] | IC100 [2] [µM]
C=C1C(=O)O[C@@H]2[C@H]3C(C)=CC(=O)C3=C(C)C[C@@H](OC(=O)[C@]3(C)O[C@@H]3C)[C@@H]12 | -1.3 | 20
C=C(CO)C(=O)OC/C1=C/C[C@@H]2C(=C)C(=O)O[C@H]2C/C(CO)=C\CC1 | -1.3 | 20
C=C1C(=O)O[C@@H]2C[C@@]3(C)[C@H](O)CC=C(COC(=O)C(C)C)[C@@H]3C[C@H]12 |  | 50
C=C1C(=O)C[C@H]2C(=C)C(=O)O[C@@H]2/C=C(/COC(=O)CC(C)C)CC[C@H]1OC | -1.09 | 12.5
C=C(C)C(=O)O[C@@H]1/C=C(\C=O)CCC[C@@]2(CO2)[C@H](O)[C@H]2OC(=O)C(=C)[C@@H]21 | -1 | 5
C=C1C(=O)O[C@@H]2C[C@@H](C)[C@@H]3CCC(=O)[C@@]3(C)C[C@H]12 |  | 50
C=C1C(=O)O[C@]23C[C@H]1CCC(COC(C)=O)=C2C(=O)C=C3C |  | 100
C=C1C(=O)O[C@@H]2/C=C(/CO)C3=CC(=O)[C@@](C)(C[C@H](OC(=O)/C(C)=C/C)[C@@H]12)O3 | -0.69 | 5
C=C(C)C(=O)O[C@H]1/C(C=O)=C\CC/C(COC(C)=O)=C\[C@H]2OC(=O)C(=C)[C@@H]2[C@@H]1O | -0.69 | 5
C=C1[C@@H]2[C@H]3OC(=O)C(=C)[C@@H]3CCC(=C)[C@@H]2C[C@@H]1OC(C)=O |  | 100
C=C1C(=O)O[C@@H]2/C=C(/CO)C3=CC(=O)[C@@](C)(C[C@@H](OC(=O)/C(C)=C/C)[C@@H]12)O3 | -0.69 | 5
C=C(C)C(=O)O[C@@H]1/C=C(/C=O)CCCC(=C)[C@H](O)[C@H]2OC(=O)C(=C)[C@@H]21 | -0.69 | 5
C=C(C)C(=O)O[C@H]1[C@H]2C(=C)C(=O)O[C@@H]2[C@@H](O)C(=C)CC/C=C(/C=O)[C@@H]1OC | -1.3 | 50
C=C1C[C@@H]2OC(=O)C(=C)[C@H]2[C@H](O)/C=C(\C)CCC1=O | -1.69 | 50
C=C1C(=O)O[C@@H]2/C=C(/C)CC/C=C(/C)CC[C@@]12O | -1 | 10
C=C1C(=O)O[C@@H]2C[C@@H](C)[C@@H]3[C@@H](OC(C)=O)C[C@@H](O)[C@@]3(C)C[C@H]12 |  | 200
C=C1C(=O)O[C@@H]2[C@@H]3[C@@](C)(CC[C@@H]12)[C@@H](O)C[C@H]1O[C@@]31C |  | 200
C=C(C)C(=O)O[C@@H]1CC(C)=C2C(=O)C=C(C)[C@@H]2[C@H]2OC(=O)C(=C)[C@@H]21 | -1 | 10
C=C(C)C(=O)O[C@H]1C/C(C)=C\[C@@]2(OC)C=C(C)[C@H](O2)[C@H]2OC(=O)C(=C)[C@@H]21 | -1 | 10
C=C1C(=O)OC2/C=C(/C)CC/C=C(/C)[C@@H](OC(C)=O)C[C@@H]12 (some centres not stated) | -2.3 | 200
C=C(C)C(=O)O[C@H]1[C@H]2C(=C)C(=O)O[C@@H]2[C@H]2O[C@]2(C)CC/C=C(/C=O)[C@@H]1O | -1 | 10
C=C(C)C(=O)O[C@@H]1C[C@@]2(C)OC(=CC2=O)/C(C)=C\[C@H]2OC(=O)C(=C)[C@@H]21 | -1 | 10
C=C1C(=O)O[C@H]2[C@H]1[C@H](OC(=O)C(C)C)[C@@H](OC(C)=O)/C(C=O)=C\CCC1(CO1)[C@@H]2O (some centres not stated) | -0.69 | 5
C=C1C(=O)O[C@@H]2/C=C(/COC(=O)CC(C)C)C[C@H](OC(C)=O)/C=C(/CO)C(=O)C[C@@H]12 | -1.09 | 12.5

SMILES | pIC100 [1] | IC100 [2] [µM]
C=C1C(=O)O[C@@H]2C[C@@]3(C)[C@H](O)CC[C@](O)(COC(=O)C(C)C)[C@@H]3C[C@H]12 |  | 200
C=C(C)C(=O)OC/C1=C/C[C@@H]2C(=C)C(=O)O[C@H]2C/C(CO)=C\CC1 | -1.3 | 50
C=C(CO)C(=O)OC/C1=C/C[C@@H]2C(=C)C(=O)O[C@H]2C/C(COC(C)=O)=C\CC1 | -1.69 | 50
C=C1C(=O)O[C@@H]2C[C@H](C)[C@@H]3CC(=O)C(C)=C3C[C@H]12 |  | 50
C=C1C(=O)O[C@@H]2C[C@H](C)C3=C(C[C@H]12)[C@@H](C)CC3=O | -1.3 | 20
C=C1C(=O)O[C@H]2C[C@H](C)C3=CC(=O)[C@H](C)C3C[C@H]12 (some centres not stated) | -1.3 | 20
C=C1C(=O)O[C@@H]2[C@H]3C(C)=CC(=O)C3=C(C)CC[C@@H]12 |  | 50
C=C1C(=O)O[C@@H]2/C=C(/COC(=O)CC(C)C)CC/C=C(/CO)C(=O)C[C@@H]12 (stereo in doubt; 3) | -1.09 | 12.5
C=C(C)C(=O)O[C@H]1C/C(C)=C/C(=O)/C=C(/C)[C@H](O)[C@H]2OC(=O)C(=C)[C@@H]21 | -1 | 10
C=C1C(=O)O[C@@H]2[C@H]3C(C)=CC[C@@H](O)[C@]3(C)CC[C@@H]12 |  | 100
C=C1C(=O)O[C@@H]2C[C@@]3(C)[C@H](O)CC[C@@](O)(COC(=O)C(C)C)[C@@H]3C[C@H]12 |  | 200
C=C1C(=O)O[C@@H]2C[C@@]3(C)CC(=O)C(OC(C)=O)=C(C)C3C[C@H]12 (some centres not stated) |  | 100
CC(=O)O[C@H]1[C@@H]2[C@H](C)C(=O)O[C@@H]2C[C@@H](C)[C@@H]2C=CC(=O)[C@]21C |  | 200
C=C1C(=O)O[C@H]2[C@H]1[C@H](OC(=O)[C@@]1(C)O[C@H]1C)[C@@H](OC(C)=O)/C(C(=O)OC)=C\CC[C@@]1(C)O[C@@H]21 |  | 10
C=C1C(=O)O[C@@H]2/C=C(/C)CC/C=C(/C)CC[C@@H]12 |  | 50
C=C1C(=O)O[C@@H]2C[C@@H](C)[C@@H]3C=CC(=O)[C@@]3(C)[C@@H](O)[C@H]12 |  | 10
C=C1[C@H](O)C[C@@H](O)[C@]2(C)CC[C@H]3C(=C)C(=O)O[C@@H]3[C@@H]12 |  | 200
C=C1C(=O)O[C@@H]2C[C@@]3(C)[C@H](OC(C)=O)CC[C@](O)(COC(=O)C(C)C)[C@@H]3C[C@H]12 |  | 100
C=C1C(=O)OC2C[C@@H](C)[C@@H]3C=CC(=O)[C@@]3(C)[C@H](O)[C@H]12 (single isomer, unassigned) |  | 20
C=C1C(=O)O[C@@H]2[C@H]3C(C)=CC[C@H](O)[C@]3(C)CC[C@@H]12 |  | 300
C=C1C(=O)OC2[C@H]3O[C@]3(C)CC/C=C(/C)CC[C@@H]12 (some centres not stated) |  | 20
C=C1C(=O)O[C@H]2CC(=C)[C@H](O)CC/C(C)=C/[C@@H](O)[C@H]12 |  | 50
